The source of these data is ChEMBL document CHEMBL3616402, “A novel series of indazole-/indole-based glucagon receptor antagonists” (Bioorg Med Chem Lett, 2015).

pIC50: −log10 of the molar value. Calls of active or inactive are those of the source. The calls are words filed in the database; no cut-off is given here.

For data set [1], the target named is T1, Glucagon receptor (Homo sapiens, UniProt P47871). The data set can be described thus: Displacement of [125I]glucagon from human glucagon receptor expressed in CHO cell membranes. The method, boiled down:
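Binding: displacement of [125I]glucagon from human GCGR in membranes prepared from a CHO cell line stably expressing hGCGR; IC50 reported in nM.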
(Loss of bound radioactivity is the signal in a displacement assay; it reports binding, not function.)

The target in data set [2] is T1, Glucagon receptor. The data set is described as follows: Antagonist activity against human glucagon receptor expressed in CHO cells assessed as reduction in glucagon-induced cAMP production. It counts as functional, cell-based. On the technique in general: Changes in cAMP serve as a functional read-out for many G protein-coupled receptors.
Data set [3] addresses T2, Gastric inhibitory polypeptide receptor (Homo sapiens, UniProt P48546).
T2 sequence (P48546 whole entry): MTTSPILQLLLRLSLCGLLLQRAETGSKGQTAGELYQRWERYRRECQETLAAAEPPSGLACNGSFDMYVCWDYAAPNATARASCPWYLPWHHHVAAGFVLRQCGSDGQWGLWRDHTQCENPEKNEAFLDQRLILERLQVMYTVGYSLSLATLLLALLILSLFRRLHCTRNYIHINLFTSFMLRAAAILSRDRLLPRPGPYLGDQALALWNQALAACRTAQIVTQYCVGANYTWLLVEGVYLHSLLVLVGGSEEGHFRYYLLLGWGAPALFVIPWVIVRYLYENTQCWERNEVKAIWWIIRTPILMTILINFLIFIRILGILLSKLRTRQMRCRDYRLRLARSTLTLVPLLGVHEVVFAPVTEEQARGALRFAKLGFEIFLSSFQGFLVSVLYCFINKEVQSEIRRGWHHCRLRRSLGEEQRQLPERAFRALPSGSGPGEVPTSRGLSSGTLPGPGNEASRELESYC
The data set can be described thus: Antagonist activity against human glucose dependent insulinotropic peptide receptor by cAMP accumulation assay. It counts as functional. In a few lines: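 Selectivity counter-screen: cAMP production measured in CHO cells expressing human GIPR; IC50 (potency) determined.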

The species entered for a further data set is Homo sapiens. The data set is described as follows: Selectivity index, ratio of IC50 for human glucose dependent insulinotropic peptide receptor to IC50 for human glucagon receptor.
A short description of data set [4]: Plasma clearance in Wistar rat at 0.5 mg/kg, iv or 2 mg/kg, po. It counts as ADME, organism-based. The method, boiled down: (§1)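 Wistar rats given 0.5 mg/kg iv and 2 mg/kg po; plasma concentration–time profiles used to derive plasma clearance, steady-state volume of distribution, half-life and dose-normalized AUC (µM·h·kg/mg).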
The nature of data set [5]: Volume of distribution at steady state in Wistar rat at 0.5 mg/kg, iv or 2 mg/kg, po. It counts as ADME, organism-based. The note with it: in vivo, read-out: Vdss. In a few lines:
as §1

Data set [6] is described as follows: Half life in Wistar rat at 0.5 mg/kg, iv or 2 mg/kg, po. It counts as ADME, organism-based. The note with it: in vivo. The method, boiled down: as §1
The test system of the next data set is Rattus norvegicus. The data set is described as follows: Dose normalized AUC in Wistar rat at 0.5 mg/kg, iv or 2 mg/kg, po. It counts as ADME, organism-based. The note with it: in vivo. The method, boiled down:
as §1

The nature of data set [7]: Oral bio availability in Wistar rat 2 mg/kg. It counts as ADME, organism-based. Particulars: in vivo. The method, boiled down:
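Oral bioavailability from Wistar rats dosed 2 mg/kg po with 0.5 mg/kg iv reference dose; F (%) from plasma exposure.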

For data set [8], the system named is Mus musculus. The data set is described as follows: Reduction in glucagon-induced glucose excursion in glucagon receptor humanized mouse model of acute glucagon challenge model at 1 to 10 mg/kg, po dosed 1 hr before glucagon challenge. It counts as functional, organism-based. In a few lines: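 hGCGR-humanized mice given compound orally at 1, 3 or 10 mg/kg one hour prior to IP glucagon (15 µg/kg); blood glucose followed as change from time 0.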

The nature of data set [9]: Drug level in glucagon-induced glucose excursion in glucagon receptor humanized mouse model of acute glucagon challenge model at 1 mg/kg, po dosed 1 hr before glucagon challenge and measured after 60 mins post dose. It counts as ADME, organism-based. The note with it: in vivo, read-out: Drug uptake. The method, boiled down: (§2)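 Glucagon-receptor-humanized (hGCGR) mice dosed orally at 1, 3 or 10 mg/kg one hour before IP glucagon challenge (15 µg/kg); drug level measured at 60 min.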

Data set [10] is described as follows: Drug level in glucagon-induced glucose excursion in glucagon receptor humanized mouse model of acute glucagon challenge model at 3 mg/kg, po dosed 1 hr before glucagon challenge and measured after 60 mins post dose. It counts as ADME, organism-based. Particulars: in vivo, read-out: Drug uptake. In a few lines:
as §2

Data set [11] in a line: Drug level in glucagon-induced glucose excursion in glucagon receptor humanized mouse model of acute glucagon challenge model at 10 mg/kg, po dosed 1 hr before glucagon challenge and measured after 60 mins post dose. The note with it: in vivo, read-out: Drug uptake. It counts as ADME, organism-based. In a few lines: as §2
The subject of data set [12] is Mus musculus. The data set can be described thus: Reduction in blood glucose levels in glucagon receptor humanized ob/ob mouse acute model at 3 mg/kg, po after 1 to 6 hrs. It counts as functional, organism-based. The method, boiled down: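 hGCGR ob/ob mice (N = 10–12 per group) dosed orally at 3 mg/kg at 0 h with food removed at 0 h; ambient blood glucose monitored over 6 h versus vehicle control, significance at each time point.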

Data set [13] is described as follows: Drug level in glucagon receptor humanized ob/ob mouse acute model at 3 mg/kg, po after 1 hrs. Particulars: in vivo, read-out: Drug uptake. It counts as ADME, organism-based.
Data set [14] is described as follows: Drug level in glucagon receptor humanized ob/ob mouse acute model at 3 mg/kg, po after 3 hrs. It counts as ADME, organism-based. Particulars: in vivo, read-out: Drug uptake.

T1 sequence (P47871 whole entry): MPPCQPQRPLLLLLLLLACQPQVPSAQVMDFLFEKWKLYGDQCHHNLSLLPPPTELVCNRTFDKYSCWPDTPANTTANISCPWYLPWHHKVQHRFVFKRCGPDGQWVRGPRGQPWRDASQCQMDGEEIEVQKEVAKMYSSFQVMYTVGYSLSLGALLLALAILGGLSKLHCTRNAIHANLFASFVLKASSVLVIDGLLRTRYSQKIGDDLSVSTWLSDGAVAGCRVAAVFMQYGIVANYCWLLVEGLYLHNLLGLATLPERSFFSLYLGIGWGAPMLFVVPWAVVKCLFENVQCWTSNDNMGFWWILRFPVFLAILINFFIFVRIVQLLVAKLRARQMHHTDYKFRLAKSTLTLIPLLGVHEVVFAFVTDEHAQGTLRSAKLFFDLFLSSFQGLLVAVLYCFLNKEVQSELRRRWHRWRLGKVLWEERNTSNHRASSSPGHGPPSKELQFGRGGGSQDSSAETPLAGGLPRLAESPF

With `CCCCC(c1ccc(C(=O)NCCC(=O)O)cc1)n1nc(-c2cc(C(F)(F)F)ccc2OC)c2ccc(-c3ccc(OC)cc3)cc21` (stereo unspecified), the figures for the pIC50 (at Glucagon receptor [1]; at Glucagon receptor [2]; in [3]) were 8.72, 7.85 and 5.96, respectively. In addition, the Ratio IC50 in the data set filed under Homo sapiens stood at 79. The clearance in data set [4] is 1.7 mL/min/kg. Further, the Vd in data set [5] came to 0.67 L/kg. In data set [6], this compound gave a half-life of 6.4 h. Moreover, the AUC/dose in the data set on Rattus norvegicus came to 4 µM·kg·h/mg. This compound displayed a bioavailability in [7] of 27%.

Consider `COc1ccc(C(F)(F)F)cc1-c1nn(C(C)c2ccc(C(=O)NCCC(=O)O)cc2)c2cc(-c3ccc(C)cc3)ccc12` (stereo unspecified), for which the pIC50 at Glucagon receptor [1] was 8.59; at Glucagon receptor [2] it was 8.12; in data set [3], 5.89. Moreover, in the data set listed under Homo sapiens, the Ratio IC50 turned out to be 170. In [4], this compound showed a clearance of 6.3 mL/min/kg. In addition, the Vd in [5] came out at 0.65 L/kg. For the same compound, in data set [6], the half-life is 1.5 h. Moreover, the AUC/dose with Rattus norvegicus came to 2 µM·kg·h/mg. In addition, the bioavailability in [7] stood at 44%. The inhibition result in the data set on Mus musculus [8] and in the data set on Mus musculus [12] was “Active” throughout. Further, the concentration at 1 h in data set [9] worked out at 180 nM; in data set [10], 500 nM; in data set [11] it was 2540 nM; in [13], 400 nM. Moreover, in [14], the concentration at 3 h came to 280 nM.

For the compound `CCCCC(c1ccc(C(=O)NCCC(=O)O)cc1)n1nc(-c2cc(C(F)(F)F)ccc2OC)c2ccc(-c3ccc(C)cc3)cc21` (stereo unspecified), the negative-log IC50 (pIC50) at Glucagon receptor [1] was 8.59; at Glucagon receptor [2], 8.18; in data set [3], 6.00. In the data set listed under Homo sapiens, the Ratio IC50 was 150. Besides, the clearance in data set [4] was found to be 3.9 mL/min/kg. In data set [5], the Vd is 1 L/kg. Besides, the half-life in data set [6] is 4 h. In the data set with Rattus norvegicus, this compound displayed an AUC/dose of 1.2 µM·kg·h/mg. For the same compound, the bioavailability in data set [7] was found to be 17%.

Consider `CCCCC(c1ccc(C(=O)NCCC(=O)O)cc1)n1nc(-c2cc(C(F)(F)F)ccc2OC)c2ccc(-c3ccc(OC(F)(F)F)cc3)cc21` (stereo unspecified), for which the pIC50 on Glucagon receptor [1] is 9.10; on Glucagon receptor [2], 8.10; in [3], 6.12. In addition, the Ratio IC50 in the data set listed under Homo sapiens worked out at 94. The clearance in data set [4] was 7.5 mL/min/kg. In data set [5], the Vd turned out to be 0.72 L/kg. This compound had a half-life in data set [6] of 4.7 h. The compound also showed an AUC/dose with Rattus norvegicus of 0.3 µM·kg·h/mg. In addition, the bioavailability in data set [7] was 9%.

`CC(c1ccc(C(=O)NCCC(=O)O)cc1)n1nc(-c2ccc(C(=O)N(C)C)cc2)c2ccc(-c3ccc(OC(F)(F)F)cc3)cc21` (stereo unspecified): the negative logarithm of the IC50 (pIC50) at Glucagon receptor [1] is 7.40; at Glucagon receptor [2], 6.68.

As for `CCCC(c1ccc(C(=O)NCCC(=O)O)cc1)n1nc(-c2cc(C(F)(F)F)ccc2OC)c2ccc(-c3ccc(OC(F)(F)F)cc3)cc21` (stereo unspecified), the values for the pIC50 (on Glucagon receptor [1]; on Glucagon receptor [2]; in data set [3]) were 9.00, 8.25 and 5.85, respectively. Further, the Ratio IC50 in the data set filed under Homo sapiens was found to be 250. The same compound displayed a clearance in data set [4] of 2.2 mL/min/kg. In addition, the Vd in [5] was determined as 1.3 L/kg. In [6], this compound showed a half-life of 9.7 h. The AUC/dose with Rattus norvegicus amounted to 2 µM·kg·h/mg. The compound also registered a bioavailability in [7] of 19%.

For `CCCCC(c1ccc(C(=O)NCCC(=O)O)cc1)n1nc(-c2cc(C(F)(F)F)ccc2OC)c2ccc(-c3ccc(OC)nc3)cc21` (stereo unspecified), the negative-log IC50 (pIC50) was 8.47 at Glucagon receptor [1] and 7.62 at Glucagon receptor [2].

The term pIC50 denotes −log10 of the IC50, conventionally taken in molar units. By half-life is commonly meant the time in which the quantity being followed falls by half. As usually defined, the bioavailability is the share of a dose that reaches the circulation, judged against a reference dose that is usually intravenous. A low value points to little systemic uptake.
